Experimental data: ChEMBL document CHEMBL5120943, “Discovery of Novel Pyrazolopyrimidines as Potent, Selective, and Orally Bioavailable Inhibitors of ALK2” (ACS Med Chem Lett, 2022)
Activity calls are given as the source filed them. The calls are words filed in the database; no cut-off is given here.

Key:
[1] = Protein binding in human plasma assessed as free fraction measured after 2 hrs by LC-MS/MS analysis; type: ADME, cell-free
[2] = Cmax in Sprague-Dawley rat at 3 mg/kg, po measured upto 24 hrs post dose by LC/MS/MS analysis; type: ADME, organism-based; set-up: dose 3 mg/kg, time < 24 hrs, route po; conditions: in vivo
[3] = Volume of distribution at steady state in Sprague-Dawley rat at 3 mg/kg, po or 1 mg/kg, iv measured upto 24 hrs post dose by LC/MS/MS analysis; type: ADME, organism-based; conditions: in vivo
[4] = Metabolic stability in human liver microsomes assessed as intrinsic clearance at 1uM and measured upto 30 mins in presence of NADPH by LC/MS analysis; type: ADME, Microsome; conditions: read-out: CLH (converted)
[5] = Oral bioavailability in Sprague-Dawley rat at 3 mg/kg measured upto 24 hrs post dose by LC/MS/MS analysis; type: ADME, organism-based; conditions: in vivo
[6] = AUC infinity in Sprague-Dawley rat at 3 mg/kg, po measured upto 24 hrs post dose by LC/MS/MS analysis; type: ADME, organism-based; set-up: time < 24 hrs, dose 3 mg/kg, route po; conditions: in vivo
[7] = Half life in Sprague-Dawley rat at 3 mg/kg, po or 1 mg/kg, iv measured upto 24 hrs post dose by LC/MS/MS analysis; type: ADME, organism-based; conditions: in vivo
[8] = molecular target: T1, Hepcidin (Homo sapiens, UniProt P81172); assay: Inhibition of Hepcidin in human Huh-7 cells assessed as inhibition of BMP-7 induced hepcidin production incubated for 16 to 24 hrs by ELISA method; type: cell-based
T1 sequence (P81172 whole entry): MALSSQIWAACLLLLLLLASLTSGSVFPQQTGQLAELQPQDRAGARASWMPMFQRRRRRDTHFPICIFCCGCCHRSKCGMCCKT
Summary of the method: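 Huh7 liver cells were stimulated with BMP7. Inhibition of secreted hepcidin was measured and an IC50 was derived.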

[9] = molecular target: T2, Activin receptor type-1 (Homo sapiens, UniProt Q04771); assay: Inhibition of human recombinant N-terminal GST tagged ALK2 (147 to end residues) expressed in baculovirus infected in Sf9 cells assessed as loss of peptide phosphorylation activity using peptide substrate in presence of ATP and measured after 3 hrs by HTRF assay
T2 sequence (Q04771 whole entry): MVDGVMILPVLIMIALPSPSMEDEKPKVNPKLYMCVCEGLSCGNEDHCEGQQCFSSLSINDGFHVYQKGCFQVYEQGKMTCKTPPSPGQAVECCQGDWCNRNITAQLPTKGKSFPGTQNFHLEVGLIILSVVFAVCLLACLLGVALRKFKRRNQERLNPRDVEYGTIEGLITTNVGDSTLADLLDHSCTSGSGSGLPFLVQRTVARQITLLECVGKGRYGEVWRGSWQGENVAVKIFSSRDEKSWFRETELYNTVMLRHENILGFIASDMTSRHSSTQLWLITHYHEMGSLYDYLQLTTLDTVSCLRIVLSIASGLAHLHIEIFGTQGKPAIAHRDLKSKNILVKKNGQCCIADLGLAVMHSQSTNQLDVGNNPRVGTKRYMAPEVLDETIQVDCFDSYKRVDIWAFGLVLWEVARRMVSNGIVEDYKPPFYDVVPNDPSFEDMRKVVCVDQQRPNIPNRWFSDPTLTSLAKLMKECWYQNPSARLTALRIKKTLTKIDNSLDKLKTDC
Summary of the method: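 HTRF activity assay measuring loss of ALK2 phosphorylation of a peptide substrate. IC50 values were determined.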

[10] = molecular target: T2, Activin receptor type-1; assay: Inhibition of ALK2 in human HeLa cells assessed as reduction in BMP-7 induced SMAD1 phosphorylation incubated for 1 hr followed BMP-7 stimulation for 30 mins by HTRF assay; type: cell-based
Summary of the method: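 HeLa cells were stimulated with BMP7. Inhibition of BMP7-induced SMAD1 phosphorylation was read by HTRF and an IC50 was derived.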

[11] = molecular target: Cytochrome P450 2D6 (Homo sapiens, UniProt P10635); assay: Inhibition of CYP2D6 (unknown origin); type: ADME
[12] = AUC (0 to 24 hrs) in C57BL/6 mouse liver at 10 mg/kg, po; type: ADME, organism-based; set-up: time < 24 hr, dose 10 mg/kg, route po
Summary of the method: (§1)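 Female C57BL/6 mice were given a single oral dose of 10 mg/kg. Compound concentrations in liver and plasma were measured, and AUC was calculated over 0–24 h.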

[13] = molecular target: hERG (KCNH2) (Homo sapiens, UniProt Q12809); assay: Inhibition of human ERG at 1 uM by patch clamp assay relative to control; type: toxicity
Summary of the method: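 hERG activity was tested by patch clamp at 1 μM and expressed as percent inhibition.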

[14] = molecular target: Cytochrome P450 2C19 (Homo sapiens, UniProt P33261); assay: Inhibition of CYP2C19 (unknown origin); type: ADME
[15] = Apparent permeability across apical to basolateral side in human Caco-2 cells at 50 uM incubated for 120 mins by LC/MS/MS analysis
[16] = molecular target: T3, Cytochrome P450 2C8 (Homo sapiens, UniProt P10632); assay: Inhibition of CYP2C8 (unknown origin); type: ADME
T3 sequence (P10632 whole entry): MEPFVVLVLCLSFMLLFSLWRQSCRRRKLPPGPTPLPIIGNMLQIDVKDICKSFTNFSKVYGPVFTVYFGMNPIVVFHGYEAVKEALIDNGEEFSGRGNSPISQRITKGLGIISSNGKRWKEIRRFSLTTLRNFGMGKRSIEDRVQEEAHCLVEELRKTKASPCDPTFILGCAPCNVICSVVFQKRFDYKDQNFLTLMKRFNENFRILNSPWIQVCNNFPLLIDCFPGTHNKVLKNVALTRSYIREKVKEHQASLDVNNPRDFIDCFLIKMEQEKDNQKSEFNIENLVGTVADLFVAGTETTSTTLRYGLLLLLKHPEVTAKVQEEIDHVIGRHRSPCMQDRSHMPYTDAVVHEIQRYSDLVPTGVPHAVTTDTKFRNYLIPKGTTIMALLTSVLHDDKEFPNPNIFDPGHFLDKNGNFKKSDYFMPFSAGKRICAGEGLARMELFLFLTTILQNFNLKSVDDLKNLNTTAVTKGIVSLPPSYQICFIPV

[17] = molecular target: Cytochrome P450 2C9 (Homo sapiens, UniProt P11712); assay: Inhibition of CYP2C9 (unknown origin); type: ADME
[18] = In vivo inhibition of ALK2 in C57BL/6 mouse assessed as reduction in hepcidin level in plasma at 10 mg/kg, po measured after 4 hrs post dose relative to control; type: functional
[19] = molecular target: T4, Cytochrome P450 1A2 (Homo sapiens, UniProt P05177); assay: Inhibition of CYP1A2 (unknown origin); type: ADME
T4 sequence (P05177 whole entry): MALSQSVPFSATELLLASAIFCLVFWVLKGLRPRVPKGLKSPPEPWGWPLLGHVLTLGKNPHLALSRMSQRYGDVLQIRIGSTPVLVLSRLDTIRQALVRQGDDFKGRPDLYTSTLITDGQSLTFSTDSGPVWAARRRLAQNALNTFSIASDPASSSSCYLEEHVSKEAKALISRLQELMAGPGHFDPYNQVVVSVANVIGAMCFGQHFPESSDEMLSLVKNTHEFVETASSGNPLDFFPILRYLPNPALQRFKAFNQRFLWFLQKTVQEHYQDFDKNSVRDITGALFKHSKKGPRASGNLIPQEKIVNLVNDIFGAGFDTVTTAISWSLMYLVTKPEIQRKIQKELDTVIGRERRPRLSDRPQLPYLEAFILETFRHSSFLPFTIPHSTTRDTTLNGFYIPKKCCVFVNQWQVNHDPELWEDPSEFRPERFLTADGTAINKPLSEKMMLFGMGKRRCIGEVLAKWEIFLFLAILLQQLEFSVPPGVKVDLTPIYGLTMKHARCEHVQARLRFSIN

[20] = AUC (0 to 24 hrs) in C57BL/6 mouse plasma at 10 mg/kg, po; type: ADME, organism-based; set-up: time < 24 hr, dose 10 mg/kg, route po; summary of the method: as §1
[21] = molecular target: T5, Cytochrome P450 2B6 (Homo sapiens, UniProt P20813); assay: Inhibition of CYP2B6 (unknown origin); type: ADME
T5 sequence (P20813 whole entry): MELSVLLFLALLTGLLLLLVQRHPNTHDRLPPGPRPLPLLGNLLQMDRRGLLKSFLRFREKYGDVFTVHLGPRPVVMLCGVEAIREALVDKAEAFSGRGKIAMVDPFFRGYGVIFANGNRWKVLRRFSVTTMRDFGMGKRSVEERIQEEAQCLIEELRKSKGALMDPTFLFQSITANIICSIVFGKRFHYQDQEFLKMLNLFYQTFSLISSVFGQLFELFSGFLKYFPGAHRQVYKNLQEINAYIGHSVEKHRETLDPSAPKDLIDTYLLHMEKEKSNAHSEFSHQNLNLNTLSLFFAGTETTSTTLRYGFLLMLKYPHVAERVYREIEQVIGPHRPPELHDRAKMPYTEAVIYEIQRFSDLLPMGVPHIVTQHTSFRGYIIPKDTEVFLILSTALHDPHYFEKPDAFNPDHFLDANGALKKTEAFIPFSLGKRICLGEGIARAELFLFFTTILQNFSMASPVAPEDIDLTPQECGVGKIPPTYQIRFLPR

[22] = test system: Mus musculus; assay: In vivo inhibition of ALK2 in C57BL/6 mouse assessed as reduction in hepcidin level in plasma at 10 mg/kg, po measured after 24 hrs post dose; type: functional, organism-based
[23] = molecular target: Cytochrome P450 3A4 (Homo sapiens, UniProt P08684); assay: Inhibition of CYP3A4 (unknown origin); type: ADME
Chain of Cytochrome P450 3A4 (P08684 whole entry): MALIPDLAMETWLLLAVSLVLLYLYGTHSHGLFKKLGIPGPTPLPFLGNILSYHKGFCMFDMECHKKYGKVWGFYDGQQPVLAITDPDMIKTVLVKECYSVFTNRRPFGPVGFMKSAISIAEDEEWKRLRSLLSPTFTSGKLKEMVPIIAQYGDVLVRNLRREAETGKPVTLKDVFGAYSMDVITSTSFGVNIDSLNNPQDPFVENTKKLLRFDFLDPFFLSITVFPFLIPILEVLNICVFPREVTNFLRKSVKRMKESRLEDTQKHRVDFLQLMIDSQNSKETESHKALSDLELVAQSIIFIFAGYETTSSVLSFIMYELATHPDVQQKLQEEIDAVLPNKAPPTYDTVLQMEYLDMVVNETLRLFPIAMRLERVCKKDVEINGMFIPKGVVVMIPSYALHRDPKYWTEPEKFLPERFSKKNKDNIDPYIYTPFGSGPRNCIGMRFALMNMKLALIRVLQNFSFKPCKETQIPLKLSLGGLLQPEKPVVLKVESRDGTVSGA

Chain of Cytochrome P450 2C9 (P11712 whole entry): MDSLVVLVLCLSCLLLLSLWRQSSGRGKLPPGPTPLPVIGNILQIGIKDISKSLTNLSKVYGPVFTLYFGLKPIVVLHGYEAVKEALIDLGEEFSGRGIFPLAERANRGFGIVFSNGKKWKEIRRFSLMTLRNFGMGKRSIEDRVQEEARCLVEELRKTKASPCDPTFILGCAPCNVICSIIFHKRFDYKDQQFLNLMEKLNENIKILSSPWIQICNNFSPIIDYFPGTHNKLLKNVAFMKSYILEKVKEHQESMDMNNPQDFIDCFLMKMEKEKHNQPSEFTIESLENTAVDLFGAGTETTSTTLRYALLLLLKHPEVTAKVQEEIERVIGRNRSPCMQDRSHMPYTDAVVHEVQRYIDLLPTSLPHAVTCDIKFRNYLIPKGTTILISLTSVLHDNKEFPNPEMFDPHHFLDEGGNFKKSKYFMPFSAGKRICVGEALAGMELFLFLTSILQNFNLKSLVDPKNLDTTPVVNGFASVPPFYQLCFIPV
Chain of Cytochrome P450 2C19 (P33261 whole entry): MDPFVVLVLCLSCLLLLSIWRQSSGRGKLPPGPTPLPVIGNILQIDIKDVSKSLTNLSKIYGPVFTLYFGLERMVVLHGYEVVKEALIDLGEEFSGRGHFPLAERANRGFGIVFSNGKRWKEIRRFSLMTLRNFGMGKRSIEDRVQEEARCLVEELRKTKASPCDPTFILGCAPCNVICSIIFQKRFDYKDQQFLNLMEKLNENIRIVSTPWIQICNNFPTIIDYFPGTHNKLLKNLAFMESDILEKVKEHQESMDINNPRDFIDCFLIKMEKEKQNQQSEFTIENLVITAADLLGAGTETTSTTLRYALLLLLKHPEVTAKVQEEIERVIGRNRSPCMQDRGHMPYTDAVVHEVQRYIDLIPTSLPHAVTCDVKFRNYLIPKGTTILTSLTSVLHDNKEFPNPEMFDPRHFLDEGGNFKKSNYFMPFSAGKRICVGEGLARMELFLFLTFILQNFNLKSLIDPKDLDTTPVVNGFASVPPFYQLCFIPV
Chain of hERG (KCNH2) (Q12809 whole entry): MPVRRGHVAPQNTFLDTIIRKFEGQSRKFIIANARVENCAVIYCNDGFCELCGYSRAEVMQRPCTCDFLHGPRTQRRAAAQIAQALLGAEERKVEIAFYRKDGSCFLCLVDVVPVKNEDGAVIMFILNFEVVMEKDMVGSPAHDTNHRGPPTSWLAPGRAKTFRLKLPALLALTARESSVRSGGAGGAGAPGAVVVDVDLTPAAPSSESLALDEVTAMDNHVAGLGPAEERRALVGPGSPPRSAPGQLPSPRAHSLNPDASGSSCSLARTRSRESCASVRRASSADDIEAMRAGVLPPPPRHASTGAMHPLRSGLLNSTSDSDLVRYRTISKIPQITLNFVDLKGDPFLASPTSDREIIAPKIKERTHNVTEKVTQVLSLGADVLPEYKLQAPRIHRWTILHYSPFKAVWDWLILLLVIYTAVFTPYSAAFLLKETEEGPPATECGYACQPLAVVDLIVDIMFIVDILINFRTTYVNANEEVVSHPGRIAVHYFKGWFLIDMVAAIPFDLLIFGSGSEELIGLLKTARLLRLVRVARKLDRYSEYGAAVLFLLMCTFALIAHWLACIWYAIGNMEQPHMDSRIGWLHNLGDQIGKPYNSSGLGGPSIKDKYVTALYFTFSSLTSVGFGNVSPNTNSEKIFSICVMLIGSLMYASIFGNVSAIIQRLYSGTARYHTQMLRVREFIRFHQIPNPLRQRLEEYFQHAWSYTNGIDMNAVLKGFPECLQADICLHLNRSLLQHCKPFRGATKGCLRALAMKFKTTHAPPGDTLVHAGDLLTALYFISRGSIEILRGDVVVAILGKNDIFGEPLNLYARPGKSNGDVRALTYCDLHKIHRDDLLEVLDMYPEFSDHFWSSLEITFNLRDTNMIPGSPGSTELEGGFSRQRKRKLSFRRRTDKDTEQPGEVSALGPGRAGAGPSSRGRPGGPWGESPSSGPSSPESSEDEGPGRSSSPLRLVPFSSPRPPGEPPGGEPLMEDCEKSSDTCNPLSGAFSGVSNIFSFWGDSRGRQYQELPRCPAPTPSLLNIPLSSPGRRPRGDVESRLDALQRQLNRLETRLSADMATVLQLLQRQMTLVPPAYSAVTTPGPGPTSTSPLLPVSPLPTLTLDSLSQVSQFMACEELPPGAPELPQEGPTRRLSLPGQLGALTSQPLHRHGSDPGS
Chain of Cytochrome P450 2D6 (P10635 whole entry): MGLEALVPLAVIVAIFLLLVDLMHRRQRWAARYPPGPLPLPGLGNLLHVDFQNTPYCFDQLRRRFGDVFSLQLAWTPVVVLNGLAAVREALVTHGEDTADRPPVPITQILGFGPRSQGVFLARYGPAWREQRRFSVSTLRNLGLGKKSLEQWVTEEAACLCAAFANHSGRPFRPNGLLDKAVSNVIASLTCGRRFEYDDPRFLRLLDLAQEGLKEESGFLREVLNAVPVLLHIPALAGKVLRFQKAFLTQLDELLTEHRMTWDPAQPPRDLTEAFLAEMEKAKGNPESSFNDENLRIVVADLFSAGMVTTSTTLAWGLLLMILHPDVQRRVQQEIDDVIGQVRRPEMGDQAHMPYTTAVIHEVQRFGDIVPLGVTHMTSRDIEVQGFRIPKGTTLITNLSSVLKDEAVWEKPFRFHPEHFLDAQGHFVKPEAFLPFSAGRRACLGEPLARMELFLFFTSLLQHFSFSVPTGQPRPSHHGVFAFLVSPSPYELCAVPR

C[C@@H]1CN(c2ccc(-c3n[nH]c4cnc(N5[C@H](C)CN(C(=O)N6CCCC6)C[C@@H]5C)nc34)cn2)CCN1
fraction unbound at 2 h [1]: 0.043 | Cmax [2]: 151 nM | Vdss [3]: 9.2 L/kg | CLint scaled at 1 µM [4]: 18.3 mL/min/kg | bioavailability [5]: 46% | AUC(0-inf) [6]: 0.669 µM·h | half-life [7]: 3.8 h | IC50 [8]: 28 nM

C[C@@H]1CN(c2ccc(-c3n[nH]c4cnc(N5CCCCC5)nc34)cn2)CCN1
IC50 [9]: 8.1 nM

COCC(=O)N1C[C@@H](C)N(c2ncc3[nH]nc(-c4ccc(N5CCN[C@H](C)C5)nc4)c3n2)[C@@H](C)C1
IC50 [9]: 7.3 nM | IC50 [10]: 346 nM

COC(=O)N1C[C@@H](C)N(c2ncc3[nH]nc(-c4ccc(N5CCN(C)CC5)cc4)c3n2)[C@@H](C)C1
IC50 [11]: > 25000 nM | AUC(0-t) at 24 h [12]: 376 µM·h | fraction unbound at 2 h [1]: 0.043 | inhibition at 1 µM [13]: < 1% | IC50 [14]: > 25000 nM | Cmax [2]: 434 nM | IC50 [9]: 0.98 nM | Papp A→B at 2 h, 50 µM [15]: 4.5 ×10⁻⁶ cm/s | Vdss [3]: 7.6 L/kg | IC50 [16]: > 25000 nM | IC50 [17]: > 25000 nM | inhibition in vivo at 10 mg/kg [18]: 80% | IC50 [19]: > 25000 nM | IC50 [10]: 61 nM | AUC(0-t) at 24 h [20]: 26.2 µM·h | IC50 [21]: > 25000 nM | CLint scaled at 1 µM [4]: 16.7 mL/min/kg | inhibition [22]: Active | bioavailability [5]: 85% | AUC(0-inf) [6]: 4.05 µM·h | IC50 [23]: > 25000 nM | half-life [7]: 5.7 h | IC50 [8]: 34 nM

C[C@@H]1CN(c2ccc(-c3n[nH]c4cnc(N5[C@H](C)CNC[C@@H]5C)nc34)cn2)CCN1
IC50 [9]: 793 nM

C[C@@H]1CN(c2ccc(-c3n[nH]c4cnc(N5[C@H](C)CN(C(=O)N(C)C)C[C@@H]5C)nc34)cn2)CCN1
IC50 [9]: 6.4 nM | IC50 [10]: 350 nM

CC1CCCCN1c1ncc2[nH]nc(-c3ccc(N4CCN[C@H](C)C4)nc3)c2n1 (stereo partly drawn)
IC50 [9]: 8.1 nM

C[C@@H]1CN(c2ccc(-c3n[nH]c4cnc(N5CCCCC5)cc34)cn2)CCN1
IC50 [9]: 77 nM

C[C@@H]1CN(c2ccc(-c3n[nH]c4cnc(N5[C@H](C)COC[C@@H]5C)nc34)cn2)CCN1
IC50 [9]: 23 nM | IC50 [10]: 245 nM

CC(C)C(=O)N1C[C@@H](C)N(c2ncc3[nH]nc(-c4ccc(N5CCN[C@H](C)C5)nc4)c3n2)[C@@H](C)C1
IC50 [9]: 8 nM | IC50 [10]: 661 nM

CCOC(=O)N1C[C@@H](C)N(c2ncc3[nH]nc(-c4ccc(N5CCN[C@H](C)C5)nc4)c3n2)[C@@H](C)C1
IC50 [9]: 4.9 nM | IC50 [10]: 212 nM

C[C@@H]1CN(c2ccc(-c3n[nH]c4ccc(N5CCCCC5)nc34)cn2)CCN1
IC50 [9]: 95 nM | IC50 [10]: > 3000 nM

COC(=O)N1C[C@@H](C)N(c2ncc3[nH]nc(-c4ccc(N5CCN(C)CC5)nc4)c3n2)[C@@H](C)C1
IC50 [8]: 58 nM

COC(=O)N1C[C@@H](C)N(c2ncc3[nH]nc(-c4ccc(N5CCN[C@H](C)C5)nc4)c3n2)[C@@H](C)C1
fraction unbound at 2 h [1]: 0.099 | Cmax [2]: 75 nM | IC50 [9]: 0.85 nM | Papp A→B at 2 h, 50 µM [15]: 0.6 ×10⁻⁶ cm/s | Vdss [3]: 21.9 L/kg | IC50 [10]: 27 nM | CLint scaled at 1 µM [4]: 15 mL/min/kg | bioavailability [5]: 49% | AUC(0-inf) [6]: 0.441 µM·h | half-life [7]: 3.1 h | IC50 [8]: 7.3 nM

C[C@@H]1CN(c2ccc(-c3n[nH]c4cnc(N5[C@H](C)CCC[C@@H]5C)nc34)cn2)CCN1
IC50 [9]: 2.5 nM | IC50 [10]: 384 nM

COC(=O)N1C[C@@H](C)N(c2ncc3[nH]nc(-c4ccc(N5CCN(C)CC5)c(F)c4)c3n2)[C@@H](C)C1
IC50 [9]: 1.3 nM | IC50 [10]: 119 nM
